Test results reported in paper PMC3992716 (European journal of pharmacology, 2013).

How the values were obtained:
α4(2)β2(2)α5 [1] = molecular target: T1, α4(2)β2(2)α5 (Homo sapiens, UniProt P17787+P30532+P43681); type: cell-based
Method in brief: (§1)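 Xenopus oocytes defolliculated with collagenase, clamped at −60 mV and perfused with Ringer's containing 1 μM atropine. Rising test compound concentrations were co-applied with control ACh (100 μM for α4(2)β2(2)α5, 30 μM for α4β2α6β2β3), alternating with ACh alone; fresh cells were used if ACh controls fell below 75%. Peak currents were normalised to the preceding ACh control.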

α4β2α6β2β3 [2] = molecular target: T2, α4β2α6β2β3 (Homo sapiens, UniProt P17787+P43681+Q05901+Q15825); type: cell-based
Method in brief: as §1

α2(2)β2(2)α5 = α2(2)β2(2)α5 (Homo sapiens, UniProt P17787+P30532+Q15822); test: two-electrode voltage clamp, Xenopus oocytes, agonist-evoked response; type: cell-based
α4β2α6β2β3 [3] = molecular target: T2, α4β2α6β2β3; test: cell-based
α4(2)β2(2)α5 [4] = molecular target: T1, α4(2)β2(2)α5; test: cell-based

T2 sequence (P43681 27-627): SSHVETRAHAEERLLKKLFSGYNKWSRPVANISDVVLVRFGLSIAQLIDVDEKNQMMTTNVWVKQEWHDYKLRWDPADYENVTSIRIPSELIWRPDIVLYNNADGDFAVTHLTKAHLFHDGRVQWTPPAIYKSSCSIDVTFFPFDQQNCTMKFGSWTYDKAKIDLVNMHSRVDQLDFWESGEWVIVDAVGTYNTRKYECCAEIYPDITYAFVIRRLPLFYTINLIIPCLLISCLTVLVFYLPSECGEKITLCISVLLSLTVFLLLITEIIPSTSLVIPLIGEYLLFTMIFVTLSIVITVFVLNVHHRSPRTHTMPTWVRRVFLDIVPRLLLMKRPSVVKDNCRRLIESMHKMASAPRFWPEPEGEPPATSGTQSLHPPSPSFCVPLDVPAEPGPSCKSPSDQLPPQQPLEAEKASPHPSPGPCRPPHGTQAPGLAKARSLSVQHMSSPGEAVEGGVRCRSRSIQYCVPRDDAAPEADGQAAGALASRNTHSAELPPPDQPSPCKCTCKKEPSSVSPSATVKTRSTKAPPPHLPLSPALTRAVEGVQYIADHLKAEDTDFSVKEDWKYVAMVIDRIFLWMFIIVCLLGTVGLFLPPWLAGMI
T2 sequence (P17787 26-502): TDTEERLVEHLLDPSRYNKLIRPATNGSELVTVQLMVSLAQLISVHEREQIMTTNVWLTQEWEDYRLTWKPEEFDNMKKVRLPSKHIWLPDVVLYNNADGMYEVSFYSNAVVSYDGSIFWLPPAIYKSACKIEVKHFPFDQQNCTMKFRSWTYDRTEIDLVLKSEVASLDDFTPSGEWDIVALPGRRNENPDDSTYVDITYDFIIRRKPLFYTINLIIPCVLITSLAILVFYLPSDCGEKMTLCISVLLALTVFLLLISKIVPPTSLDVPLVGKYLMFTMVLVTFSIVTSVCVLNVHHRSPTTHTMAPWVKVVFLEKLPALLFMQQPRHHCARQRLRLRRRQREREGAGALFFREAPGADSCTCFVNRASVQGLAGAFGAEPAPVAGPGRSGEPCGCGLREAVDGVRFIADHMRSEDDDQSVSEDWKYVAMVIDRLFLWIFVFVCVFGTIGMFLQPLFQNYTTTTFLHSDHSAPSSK
T2 sequence (Q15825 26-494): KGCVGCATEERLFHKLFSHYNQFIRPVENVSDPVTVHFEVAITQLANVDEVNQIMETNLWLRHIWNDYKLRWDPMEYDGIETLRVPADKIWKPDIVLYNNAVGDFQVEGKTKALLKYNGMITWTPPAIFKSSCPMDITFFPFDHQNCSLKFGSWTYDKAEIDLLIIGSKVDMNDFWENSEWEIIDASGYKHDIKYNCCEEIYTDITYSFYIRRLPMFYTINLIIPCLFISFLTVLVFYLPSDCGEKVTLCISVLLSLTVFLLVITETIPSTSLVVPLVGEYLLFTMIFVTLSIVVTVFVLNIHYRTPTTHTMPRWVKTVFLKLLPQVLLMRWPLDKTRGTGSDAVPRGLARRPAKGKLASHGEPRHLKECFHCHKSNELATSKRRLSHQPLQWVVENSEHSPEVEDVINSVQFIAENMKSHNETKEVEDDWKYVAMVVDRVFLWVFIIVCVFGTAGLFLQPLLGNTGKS
T2 sequence (Q05901 22-458): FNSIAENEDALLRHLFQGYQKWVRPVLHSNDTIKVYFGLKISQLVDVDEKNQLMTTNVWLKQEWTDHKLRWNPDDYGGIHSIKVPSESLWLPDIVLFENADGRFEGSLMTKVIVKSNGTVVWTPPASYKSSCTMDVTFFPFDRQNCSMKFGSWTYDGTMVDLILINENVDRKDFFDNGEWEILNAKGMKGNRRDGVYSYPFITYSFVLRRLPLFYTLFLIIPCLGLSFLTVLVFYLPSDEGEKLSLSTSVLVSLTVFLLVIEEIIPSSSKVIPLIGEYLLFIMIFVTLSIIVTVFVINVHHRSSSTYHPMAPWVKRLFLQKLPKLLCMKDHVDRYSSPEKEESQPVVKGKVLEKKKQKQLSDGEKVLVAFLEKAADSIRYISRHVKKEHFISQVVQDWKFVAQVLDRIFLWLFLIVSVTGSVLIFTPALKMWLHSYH
T1 sequence (P43681 27-627): as the sequence (P43681 27-627) above
T1 sequence (P17787 26-502): as the sequence (P17787 26-502) above
T1 sequence (P30532 23-468): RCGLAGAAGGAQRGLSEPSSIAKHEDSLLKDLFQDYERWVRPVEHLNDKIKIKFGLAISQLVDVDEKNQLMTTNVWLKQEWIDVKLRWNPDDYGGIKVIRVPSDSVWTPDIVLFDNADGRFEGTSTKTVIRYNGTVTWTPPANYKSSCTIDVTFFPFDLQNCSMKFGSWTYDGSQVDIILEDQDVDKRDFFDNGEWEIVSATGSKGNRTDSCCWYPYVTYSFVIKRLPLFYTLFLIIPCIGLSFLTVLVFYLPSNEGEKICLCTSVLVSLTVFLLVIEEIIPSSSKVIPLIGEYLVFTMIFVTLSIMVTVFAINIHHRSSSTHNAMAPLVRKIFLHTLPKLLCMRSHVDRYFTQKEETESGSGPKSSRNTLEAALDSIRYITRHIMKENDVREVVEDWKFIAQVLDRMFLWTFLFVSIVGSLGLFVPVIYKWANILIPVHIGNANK
Chain of α2(2)β2(2)α5 (Q15822 27-529): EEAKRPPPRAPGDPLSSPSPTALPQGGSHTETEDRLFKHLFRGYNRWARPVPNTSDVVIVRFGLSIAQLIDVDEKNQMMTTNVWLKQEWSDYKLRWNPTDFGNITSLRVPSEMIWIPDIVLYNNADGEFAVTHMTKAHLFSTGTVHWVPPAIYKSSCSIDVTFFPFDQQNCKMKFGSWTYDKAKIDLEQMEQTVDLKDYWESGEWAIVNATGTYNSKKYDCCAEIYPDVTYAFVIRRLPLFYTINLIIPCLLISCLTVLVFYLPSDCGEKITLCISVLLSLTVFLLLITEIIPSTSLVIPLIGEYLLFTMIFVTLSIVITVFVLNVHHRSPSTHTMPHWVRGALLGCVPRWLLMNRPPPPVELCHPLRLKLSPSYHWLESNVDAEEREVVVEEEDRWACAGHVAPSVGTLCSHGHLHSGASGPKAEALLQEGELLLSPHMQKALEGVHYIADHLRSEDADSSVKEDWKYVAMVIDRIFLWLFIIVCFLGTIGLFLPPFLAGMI
Chain of α2(2)β2(2)α5 (P17787 26-502): as the sequence (P17787 26-502) above
Chain of α2(2)β2(2)α5 (P30532 23-468): as the sequence (P30532 23-468) above

IC50 (α4(2)β2(2)α5 [1])	IC50 (α4β2α6β2β3 [2])	SMILES	EC50 (α2(2)β2(2)α5)	EC50 (α4β2α6β2β3 [3])	EC50 (α4(2)β2(2)α5 [4])
12 ± 1 µM	14 ± 7 µM	CN[C@@]1(C)[C@@H]2CC[C@@H](C2)C1(C)C [S(+)Mecamylamine, N-2,3,3-tetramethylbicyclo[2.2.1]heptan-2-amine]	–	–	–
–	–	CN1CCC[C@H]1c1cccnc1 [nicotine]	1.6 ± 0.2 µM	–	–
35 ± 5 µM	13 ± 5 µM	CNC1(C)C2CCC(C2)C1(C)C (stereo not drawn) [R(-)Mecamylamine, N-2,3,3-tetramethylbicyclo[2.2.1]heptan-2-amine]	–	–	–
–	–	CCOc1cncc(/C=C/CCNC)c1 [TC-2559]	6.2 ± 1 µM	1.7 ± 0.3 µM	1.6 ± 0.3 µM
